Results reported in ChEMBL document CHEMBL1129935, “Chromophore-modified bis-naphthalimides: synthesis and antitumor activity of bis-dibenz[de,h]isoquinoline-1,3-diones” (J Med Chem, 1997).

Assays:
HT-29 = experiment: In vitro cytotoxicity against HT-29 (human colon adenocarcinoma) cell line.; assay type: functional, cell-based
Method in brief: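 Human colon carcinoma HT-29 cells, 3000/well in DMEM with 10% FBS, attached 24 h. Free bases dissolved in DMSO, final DMSO <1%, added as 1:4 serial dilutions. Exposure 72 h at 37 °C, 5% CO2. MTT added for 4 h, formazan solubilized overnight in 25% SDS (pH 2), absorbance read at 550 nm. IC50 taken as concentration giving 50% of control growth.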

Mus musculus [1] = experiment: Median survival time of treated mice (T) compared to controls expressed as a percentage (%T/C) at the dose of 1.8 mg/kg (dose administered intraperitoneally on days 1, 5 and 9).; assay type: functional; settings: route intraperitoneal
Method in brief: (§1)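 M5076 murine sarcoma cells (10^6) implanted ip in C57Bl/6 mice. Agent given as its dimethanesulfonate salt dissolved in water. Median survival time (MST) recorded for treated and concurrent control groups. Activity expressed as %T/C, the treated MST as a percentage of the control MST.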

Mus musculus [2] = experiment: Median survival time of Compound on C57B1/6 mice which was implanted intraperitoneally with M5076 murine sarcoma cells at the dose of 0.8 mg/kg (dose administered intraperitoneally on days 1, 5 and 9).; assay type: functional; settings: route intraperitoneal; method in brief: as §1
Mus musculus [3] = experiment: Median survival time of treated mice (T) compared to controls expressed as a percentage (%T/C) at the dose of 1.2 mg/kg (dose administered intraperitoneally on days 1, 5 and 9).; assay type: functional; settings: route intraperitoneal; method in brief: as §1
Mus musculus [4] = experiment: Median survival time of Compound on C57B1/6 mice which was implanted intraperitoneally with M5076 murine sarcoma cells at the dose of 1.8 mg/kg (dose administered intraperitoneally on days 1, 5 and 9).; assay type: functional; settings: route intraperitoneal; method in brief: as §1
Mus musculus [5] = experiment: Median survival time of treated mice (T) compared to controls expressed as a percentage (%T/C) at the dose of 0.8 mg/kg (dose administered intraperitoneally on days 1, 5 and 9).; assay type: functional; settings: route intraperitoneal; method in brief: as §1
Mus musculus [6] = experiment: Median survival time of Compound on C57B1/6 mice which was implanted intraperitoneally with M5076 murine sarcoma cells at the dose of 1.2 mg/kg (dose administered intraperitoneally on days 1, 5 and 9).; assay type: functional; settings: route intraperitoneal; method in brief: as §1
Mus musculus [7] = experiment: Median survival time of Compound on C57B1/6 mice which was implanted intraperitoneally with M5076 murine sarcoma cells at the dose of 5.0 mg/kg (dose administered intraperitoneally on days 1, 5 and 9).; assay type: functional; settings: route intraperitoneal
Method in brief: (§2)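 M5076 murine sarcoma, 10^6 cells implanted intraperitoneally into C57Bl/6 mice. Median survival time recorded for treated (T) and control (C) groups. %T/C calculated as the treated median survival relative to the control median survival, times 100.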

Mus musculus [8] = experiment: Median survival time of Compound on C57B1/6 mice which was implanted intraperitoneally with M5076 murine sarcoma cells at the dose of 2.2 mg/kg (dose administered intraperitoneally on days 1, 5 and 9).; assay type: functional; settings: route intraperitoneal; method in brief: as §2
Mus musculus [9] = experiment: Median survival time of treated mice (T) compared to controls expressed as a percentage (%T/C) at the dose of 5.0 mg/kg (dose administered intraperitoneally on days 1, 5 and 9).; assay type: functional; settings: route intraperitoneal; method in brief: as §2
Mus musculus [10] = experiment: Median survival time of treated mice (T) compared to controls expressed as a percentage (%T/C) at the dose of 2.2 mg/kg (dose administered intraperitoneally on days 1, 5 and 9).; assay type: functional; settings: route intraperitoneal; method in brief: as §2
Mus musculus [11] = experiment: Median survival time of treated mice (T) compared to controls expressed as a percentage (%T/C) at the dose of 3.3 mg/kg (dose administered intraperitoneally on days 1, 5 and 9).; assay type: functional; settings: route intraperitoneal; method in brief: as §2
Mus musculus [12] = experiment: Median survival time of Compound on C57B1/6 mice which was implanted intraperitoneally with M5076 murine sarcoma cells at the dose of 3.3 mg/kg (dose administered intraperitoneally on days 1, 5 and 9).; assay type: functional; settings: route intraperitoneal; method in brief: as §2
Mus musculus [13] = experiment: Median survival time of treated mice (T) compared to controls expressed as a percentage (%T/C) at the dose of 7.5 mg/kg (dose administered intraperitoneally on days 1, 5 and 9).; assay type: functional; settings: route intraperitoneal; method in brief: as §2
Mus musculus [14] = experiment: Median survival time of Compound on C57B1/6 mice which was implanted intraperitoneally with M5076 murine sarcoma cells at the dose of 7.5 mg/kg (dose administered intraperitoneally on days 1, 5 and 9).; assay type: functional; settings: route intraperitoneal; method in brief: as §2

Compound | IC50 (HT-29) [nM] | other results
O=C1c2cccc3cc4ccccc4c(c23)C(=O)N1CCN1CCCN(CCN2C(=O)c3cccc4cc5ccccc5c(c34)C2=O)C1 | 2 | 
O=C1c2cccc3cc4ccccc4c(c23)C(=O)N1CCCNCCCN1C(=O)c2cccc3cc4ccccc4c(c23)C1=O | 20 | 
O=C1c2cccc3cc4ccccc4c(c23)C(=O)N1CCCNCCCCNCCCN1C(=O)c2cccc3cc4ccccc4c(c23)C1=O | 200 | 
O=C1c2cccc3cc4ccccc4c(c23)C(=O)N1CCCCNCCCN1C(=O)c2cccc3cc4ccccc4c(c23)C1=O | 70 | 
O=C1c2cccc3cc4ccccc4c(c23)C(=O)N1CCNCCCNCCN1C(=O)c2cccc3cc4ccccc4c(c23)C1=O | 4 | T/C (Mus musculus [1]): 143%; MST (Mus musculus [2]): 31.5 days; T/C (Mus musculus [3]): 155%; MST (Mus musculus [4]): 31.2 days; T/C (Mus musculus [5]): 143%; MST (Mus musculus [6]): 34 days
CN(C)CCN1C(=O)c2cccc3cc([N+](=O)[O-])cc(c23)C1=O [MITONAFIDE] | 600 | 
O=C1c2cccc3cc4ccccc4c(c23)C(=O)N1CCNCCCCCNCCN1C(=O)c2cccc3cc4ccccc4c(c23)C1=O | 9 | 
CN(C)CCN1C(=O)c2cccc3cc4ccccc4c(c23)C1=O [AZONAFIDE] | 140 | 
O=C1c2cccc3cc4c([N+](=O)[O-])cccc4c(c23)C(=O)N1CCNCCCNCCN1C(=O)c2cccc3cc4c([N+](=O)[O-])cccc4c(c23)C1=O | 35 | 
O=C1c2cccc3cc4ccccc4c(c23)C(=O)N1CCCNCCNCCCN1C(=O)c2cccc3cc4ccccc4c(c23)C1=O | 95 | 
O=C1c2cccc3cc4ccccc4c(c23)C(=O)N1CCCNCCN1C(=O)c2cccc3cc4ccccc4c(c23)C1=O | 2000 | 
O=C1c2cccc3cc4ccccc4c(c23)C(=O)N1CCNCCNCCN1C(=O)c2cccc3cc4ccccc4c(c23)C1=O | 9 | 
CN(C)CCN1C(=O)c2cccc3cc(N)cc(c23)C1=O [AMONAFIDE] | 3000 | 
O=C1c2cccc3cc4ccccc4c(c23)C(=O)N1CCNCCCCNCCN1C(=O)c2cccc3cc4ccccc4c(c23)C1=O | 41 | 
O=C1c2cccc3cc4ccccc4c(c23)C(=O)N1CCNCCN1C(=O)c2cccc3cc4ccccc4c(c23)C1=O | 30 | 
CN(CCCN1C(=O)c2cccc3cc4ccccc4c(c23)C1=O)CCCN1C(=O)c2cccc3cc4ccccc4c(c23)C1=O | 19 | 
O=C1c2cccc3cc4c([N+](=O)[O-])cccc4c(c23)C(=O)N1CCNCCNCCN1C(=O)c2cccc3cc4c([N+](=O)[O-])cccc4c(c23)C1=O | 95 | 
CN(CCN(C)CCN1C(=O)c2cccc3cc4ccccc4c(c23)C1=O)CCN1C(=O)c2cccc3cc4ccccc4c(c23)C1=O | 75 | 
O=C1c2cccc3cccc(c23)C(=O)N1CCNCCCNCCN1C(=O)c2cccc3cccc(c23)C1=O [ELINAFIDE] | 14 | MST (Mus musculus [7]): 24 days; MST (Mus musculus [8]): 21.5 days; T/C (Mus musculus [9]): 102%; T/C (Mus musculus [10]): 91%; T/C (Mus musculus [11]): 91%; MST (Mus musculus [12]): 21.5 days; T/C (Mus musculus [13]): 89%; MST (Mus musculus [14]): 21 days
O=C1c2cccc3cc4ccccc4c(c23)C(=O)N1CCCNCCCNCCCN1C(=O)c2cccc3cc4ccccc4c(c23)C1=O | 90 | 
